Paper PMC5063151 (Chemmedchem, 2015)

Tests used:
[1] = test system: VEGF11−109 (VEGF); test: STD and WaterLOGSY ligand-observed NMR binding experiments; settings: STD, 1 mM baicalin, 10 μM VEGF, 298 K
In short: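 Ligand‑observed STD and WaterLOGSY were run with 10 μM VEGF and 0.5 or 1 mM test compound in 25 mM sodium phosphate pH 7.0, 50 mM NaCl, […], at 37, 25 or 5 °C on 600/500 MHz spectrometers. On‑resonance saturation targeted the aliphatic protein region (STD) or the water signal (WaterLOGSY). Binding was judged from ligand STD/WaterLOGSY signals.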

[2] = test system: VEGF (v107 / receptor binding site); test: STD competition assay with peptide v107; settings: 1 mM baicalin, 10 μM VEGF, 298 K, 50 and 100 μM v107
[3] = molecular target: T1, methyl‐13C‐Met‐labeled VEGF (Homo sapiens, UniProt P15692); test: Protein-observed CSP with methyl‐13C‐Met‐labeled VEGF; assay type: binding
T1 sequence (P15692 217-315): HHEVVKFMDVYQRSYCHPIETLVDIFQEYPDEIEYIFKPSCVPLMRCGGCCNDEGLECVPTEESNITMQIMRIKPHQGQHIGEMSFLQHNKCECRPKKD
In short: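 Methyl‑13C‑Met‑labeled VEGF at 30 μM in 25 mM sodium phosphate pH 7.0, 50 mM NaCl, 10% D2O, usually at 45 °C. 1H–13C HSQC used 256×96 points with 8 scans per increment. 13C‑decoupled‑13C‑filtered 1D 1H spectra used 2048 points and 128 scans. KD came from ligand‑titration chemical shift perturbations.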

Q: What does the source list for `O=C(O)[C@H]1O[C@@H](Oc2cc3oc(-c4ccccc4)cc(=O)c3c(O)c2O)[C@H](O)[C@@H](O)[C@@H]1O` [baicalin]?
A: Binding of isolated compound to VEGF [1]: able to bind VEGF; STD competition with v107 (reduction of ligand STD signals) [2]: baicalin and v107 compete for the same binding site

Q: With `O=c1c(O[C@@H]2O[C@H](CO)[C@@H](O)[C@H](O)[C@H]2O)c(-c2ccc(O)c(O)c2)oc2cc(O)cc(O)c12` [quercetin‐3‐β‐glucoside] as the compound, how does the “Methionine perturbations on 13C‐filtered‐13C‐decoupled 1H NMR spectra of VEGF” value ([3]; baicalin‐related flavonoids of Figure 7 a) read?
A: Its value is “induced methionine perturbations”.

Q: Which “VEGF binding affinity from titration experiments” value ([3]; CSP titration, methyl‐13C‐Met‐labeled VEGF) does the source give for “&D‐Pro‐Trp‐Glu‐D‐Pro‐Trp‐Glu& (head to tail)” here?
A: Its value is “low‐millimolar range”.
